Measured values taken from ChEMBL document CHEMBL4402581, “Monohydrazone Based G-Quadruplex Selective Ligands Induce DNA Damage and Genome Instability in Human Cancer Cells” (J Med Chem, 2020).
Active and inactive are the calls of the source. No cut-off for these calls is given here.

Assays:
[1] = Effect on hairpin-duplex DNA architecture at 10 mol.equiv by circular dichroism spectral analysis
How it was run: (§1)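 CD spectra of 15 μM G4s or 30 μM hairpin in 20 mM K phosphate pH 7.0 with 5 mM KCl, after annealing. Recorded at 20 °C over 230–360 nm, three scans averaged, buffer baseline subtracted. Ligand was added at 10 mol equiv to the folded DNA from a 10 mM DMSO stock.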

Quadruplex DNA [2] = assay: Stabilization of c-Kit1 G4 quadruplex DNA assessed as change in melting temperature at 10 mol.equiv by circular dichroism melting assay; assay type: nucleic-acid assay
How it was run: (§2)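 CD melting from 20 to 100 °C at 1 °C/min, monitored at 264 nm (c-Kit1, c-Kit2, c-Myc, Tel23-p), 287 nm (Tel23-h) or 280 nm (hairpin). Ligand was at 10 mol equiv with folded DNA (15 μM G4, 30 μM hairpin). ΔTm is Tm with ligand minus Tm without, from curve fits, averaged over triplicates.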

Quadruplex DNA [3] = assay: Stabilization of human Tel23 G4 quadruplex DNA assessed as change in melting temperature at 10 mol.equiv by circular dichroism melting assay; assay type: nucleic-acid assay; how it was run: as §2
Quadruplex DNA [4] = assay: Effect on c-Kit2 G4 quadruplex DNA architecture at 10 mol.equiv by circular dichroism spectral analysis; assay type: nucleic-acid assay; how it was run: as §1
Quadruplex DNA [5] = assay: Binding affinity at FAM/TAMRA-tagged parallel Tel21 G4 quadruplex DNA assessed as melting temperature at 2 uM in presence of 50 fold excess duplex DNA by FRET melting assay (reference value: 55.4 +/- 0.2 degreeC); assay type: nucleic-acid assay
How it was run: (§3)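 Dual FAM/TAMRA-labelled oligos (0.2 μM) in 20 mM K phosphate pH 7.0 with 5 mM KCl, annealed 90 °C 5 min, slow-cooled overnight, held 4 °C 24 h. The Tel21 parallel form was annealed at high DNA concentration. Ligand 2 μM. Unlabelled ds12 duplex competitor at 0, 5 or 10 μM final. Tm was read from FRET melting curves.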

Quadruplex DNA [6] = assay: Stabilization of G4 quadruplex DNA in human U2OS cells assessed as increase in number of G4 foci at 2 uM incubated for 24 hrs by immunofluorescence microscopy; assay type: cell-based
Quadruplex DNA [7] = assay: Binding affinity at FAM/TAMRA-tagged c-Kit2 G4 quadruplex DNA assessed as melting temperature at 2 uM in presence of 25 fold excess duplex DNA by FRET melting assay (reference value: 69.7 +/- 0.3 degreeC); assay type: nucleic-acid assay; how it was run: as §3
Quadruplex DNA [8] = assay: Effect on parallel Tel23 G4 quadruplex DNA architecture at 10 mol.equiv by circular dichroism spectral analysis; assay type: nucleic-acid assay; how it was run: as §1
U2OS = assay: Induction of DNA damage in human U2OS cells assessed as increase in phosphorylated 53BPI foci colocalization with gammaH2AX foci at 10 uM incubated for 4 hrs by immunofluorescence microscopy; assay type: functional, cell-based
How it was run: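 U2OS cells were treated with 10 μM for 4 h, pre-extracted 3 min with CSK buffer containing 0.5% Triton X-100, and fixed in 2% paraformaldehyde. Co-stained 1 h for 53BP1 and γH2AX, with DAPI counterstain. Foci were counted per nucleus and normalized to the untreated mean, across three biological replicates.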

Quadruplex DNA [9] = assay: Effect on c-Kit1 G4 quadruplex DNA architecture at 10 mol.equiv by circular dichroism spectral analysis; assay type: nucleic-acid assay; how it was run: as §1
Quadruplex DNA [10] = assay: Binding affinity at FAM/TAMRA-tagged parallel Tel21 G4 quadruplex DNA assessed as melting temperature at 2 uM in presence of 25 fold excess duplex DNA by FRET melting assay (reference value: 55.4 +/- 0.2 degreeC); assay type: nucleic-acid assay; how it was run: as §3

CC(C)(C)c1cc(/C=N/NC(=N)N)c(O)c(/C=C2/C(=O)Nc3c2ccc2ccccc32)c1.Cl
Activity [1]: inactive
Activity (Quadruplex DNA [2]): Active
ΔTm (Quadruplex DNA [3]): < 2 °C
Activity (Quadruplex DNA [4]): inactive
Tm (Quadruplex DNA [5]): 68.1 °C
Activity (Quadruplex DNA [6]): Active
Tm (Quadruplex DNA [7]): 76.4 °C
Activity (Quadruplex DNA [8]): inactive
Activity (U2OS): Active
Activity (Quadruplex DNA [9]): inactive
Tm (Quadruplex DNA [10]): 67.7 °C
